Reference: ChEMBL document CHEMBL3865827, “A novel class of ethacrynic acid derivatives as promising drug-like potent generation of anticancer agents with established mechanism of action” (Eur J Med Chem, 2016)
Active and inactive are the calls of the source. The rule behind the calls is not given here.

Experiments:
[1] = system: HL-60; assay: Antiproliferative activity against human HL60 cells at 50 uM after 24 hrs by viacount-reagent based FACS analysis
[2] = Cytotoxicity against human HL60 cells assessed as reduction in cell viability after 24 hrs by MTS assay; assay type: functional, cell-based; conditions: HL-60, 24 h
[3] = Cell cycle arrest in human HL60 cells assessed as accumulation at sub G1 phase at 2.5 uM after 48 hrs by propidium iodide-staining based FACS analysis (reference value: 1.4 %); assay type: functional; conditions: HL-60
Summary of the method: (§1)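 HL60 cells, 25,000 per well, exposed 24 and 48 h to 2.5 µM compounds; controls DMSO (1% final). Propidium iodide staining, flow cytometry; fractions in sub-G1, G0/G1, S and G2/M quantified.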

[4] = Antiproliferative activity against human KB cells after 24 to 72 hrs by MTS assay; assay type: functional, cell-based
Summary of the method: (§2)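 Cells plated, then dosed 24 h later with compounds in DMSO (1% final; controls DMSO alone), exposed 24 or 72 h. Proliferation inhibition measured as previously reported (MTS/NADH reagent). IC50 from duplicate experiments over 0.5 nM–100 µM. KB grown in D-MEM with 10% fetal calf serum, penicillin, streptomycin, fungizone, 5% CO2; other lines in complete RPMI. EPC are quiescent Cyprinus carpio endothelial progenitor cells.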

[5] = Antiproliferative activity against human SKOV3 cells after 24 to 72 hrs by MTS assay; assay type: functional, cell-based; conditions: SK-OV-3
[6] = system: HCT-116; assay: Induction of necrosis in human HCT116 cells assessed as increase in LDH release 50 uM after 24 to 48 hrs by fluorescence assay; assay type: functional, cell-based
[7] = Antiproliferative activity against human OVCAR8 cells after 24 to 72 hrs by MTS assay; assay type: functional, cell-based; conditions: OVCAR-8
[8] = Antiproliferative activity against human HCT116 cells after 24 to 72 hrs by MTS assay; assay type: functional, cell-based; conditions: HCT-116
[9] = system: HL-60; assay: Induction of apoptosis in human HL60 cells assessed as dead cells at 10 to 50 uM after 24 hrs by Annexin V/7AAD-dual staining based FACS analysis
[10] = Cell cycle arrest in human HL60 cells assessed as accumulation at sub G1 phase at 2.5 uM after 24 hrs by propidium iodide-staining based FACS analysis (reference value: 2.6 %); assay type: functional; conditions: HL-60
Summary of the method: as §1

[11] = system: HL-60; assay: Induction of apoptosis in human HL60 cells assessed as intact cells at 10 to 50 uM after 24 hrs by Annexin V/7AAD-dual staining based FACS analysis; assay type: functional, cell-based
Summary of the method: (§3)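 HL60 cells treated 24 h with EA (10 or 50 µM) or derivatives (5 µM); controls vehicle only. Annexin V/7-AAD staining, flow cytometry; cells classed as dead, necrotic/late apoptotic, intact or early apoptotic, as percentages.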

[12] = Antiproliferative activity against Cyprinus carpio EPC after 24 to 72 hrs by MTS assay
[13] = system: HL-60; assay: Induction of apoptosis in human HL60 cells assessed as intact cells at 50 uM after 24 hrs by Annexin V/7AAD-dual staining based FACS analysis (reference value: 91.6 %); assay type: functional
Summary of the method: as §3

[14] = system: HL-60; assay: Induction of apoptosis in human HL60 cells assessed as early apoptotic cells at 50 uM after 24 hrs by Annexin V/7AAD-dual staining based FACS analysis (reference value: 7.7 %); assay type: functional
Summary of the method: as §3

[15] = system: HL-60; assay: Induction of apoptosis in human HL60 cells assessed as necrotic/late apoptotic cells at 10 to 50 uM after 24 hrs by Annexin V/7AAD-dual staining based FACS analysis
[16] = Cell cycle arrest in human HL60 cells assessed as accumulation at S phase at 2.5 uM after 24 hrs by propidium iodide-staining based FACS analysis (reference value: 48.9 %); assay type: functional; conditions: HL-60
Summary of the method: as §1

[17] = Cell cycle arrest in human HL60 cells assessed as accumulation at S phase at 2.5 uM after 48 hrs by propidium iodide-staining based FACS analysis (reference value: 52.6 %); assay type: functional; conditions: HL-60
Summary of the method: as §1

[18] = Antiproliferative activity against human HL60 cells after 24 to 72 hrs by MTS assay; assay type: functional, cell-based; conditions: HL-60
Summary of the method: as §2

[19] = Antiproliferative activity against human MCF7 cells after 24 to 72 hrs by MTS assay; assay type: functional, cell-based
[20] = Cell cycle arrest in human HL60 cells assessed as accumulation at G2/M phase at 2.5 uM after 48 hrs by propidium iodide-staining based FACS analysis (reference value: 2.2 %); assay type: functional; conditions: HL-60
Summary of the method: as §1

[21] = system: KB; assay: Induction of necrosis in human KB cells assessed as increase in LDH release at 50 uM after 24 to 48 hrs by fluorescence assay; assay type: functional, cell-based
[22] = system: HL-60; assay: Induction of apoptosis in human HL60 cells assessed as dead cells at 10 uM after 24 hrs by Annexin V/7AAD-dual staining based FACS analysis (reference value: 0.1 %); assay type: functional
[23] = Cell cycle arrest in human HL60 cells assessed as accumulation at G2/M phase at 2.5 uM after 24 hrs by propidium iodide-staining based FACS analysis (reference value: 5.1 %); assay type: functional; conditions: HL-60
Summary of the method: as §1

[24] = Cell cycle arrest in human HL60 cells assessed as accumulation at G0/G1 phase at 2.5 uM after 24 hrs by propidium iodide-staining based FACS analysis (reference value: 43.5 %); assay type: functional; conditions: HL-60
Summary of the method: as §1

[25] = system: HL-60; assay: Induction of apoptosis in human HL60 cells assessed as early apoptotic cells at 10 uM after 24 hrs by Annexin V/7AAD-dual staining based FACS analysis (reference value: 7.7 %); assay type: functional
Summary of the method: as §3

[26] = system: KB; assay: Selectivity index, ratio of IC50 for Cyprinus carpio EPC to IC50 for human KB cells
[27] = system: HL-60; assay: Selectivity index, ratio of IC50 for Cyprinus carpio EPC to IC50 for human HL60 cells
[28] = Cell cycle arrest in human HL60 cells assessed as accumulation at G0/G1 phase at 2.5 uM after 48 hrs by propidium iodide-staining based FACS analysis (reference value: 43.8 %); assay type: functional; conditions: HL-60
Summary of the method: as §1

[29] = system: HL-60; assay: Induction of apoptosis in human HL60 cells assessed as early apoptotic cells at 10 to 50 uM after 24 hrs by Annexin V/7AAD-dual staining based FACS analysis; assay type: functional, cell-based
Summary of the method: as §3

[30] = system: HL-60; assay: Induction of apoptosis in human HL60 cells assessed as necrotic/late apoptotic cells at 10 uM after 24 hrs by Annexin V/7AAD-dual staining based FACS analysis (reference value: 0.6 %); assay type: functional
Summary of the method: as §3

[31] = Antiproliferative activity against human PC3 cells after 24 to 72 hrs by MTS assay; assay type: functional, cell-based; conditions: PC-3
[32] = system: HL-60; assay: Induction of apoptosis in human HL60 cells assessed as necrotic/late apoptotic cells at 50 uM after 24 hrs by Annexin V/7AAD-dual staining based FACS analysis (reference value: 0.6 %); assay type: functional
Summary of the method: as §3

[33] = system: HL-60; assay: Induction of apoptosis in human HL60 cells assessed as intact cells at 10 uM after 24 hrs by Annexin V/7AAD-dual staining based FACS analysis (reference value: 91.6 %); assay type: functional
Summary of the method: as §3

[34] = system: MRC5; assay: Induction of necrosis in human MRC5 SV2 cells assessed as increase in LDH release at 50 uM after 24 to 48 hrs by fluorescence assay; assay type: functional, cell-based
[35] = system: HL-60; assay: Induction of apoptosis in human HL60 cells assessed as dead cells at 50 uM after 24 hrs by Annexin V/7AAD-dual staining based FACS analysis (reference value: 0.1 %); assay type: functional

Structure (SMILES): C=C(CC)C(=O)c1ccc(OCC(=O)O)c(Cl)c1Cl [ETHACRYNIC ACID]
- Activity [1]: Active
- IC50 [2]: 38 µM
- Activity [3]: 3.1%
- IC50 [4]: 11 µM
- IC50 [5]: > 100 µM
- Activity [6]: Active
- IC50 [7]: 72 µM
- IC50 [8]: 75 µM
- Activity [9]: Active
- Activity [10]: 2.7%
- Activity [11]: Active
- IC50 [12]: > 100 µM
- Activity [13]: 57.9%
- Activity [14]: 41.3%
- Activity [15]: Active
- Activity [16]: 43.6%
- Activity [17]: 54.1%
- IC50 [18]: 46 µM
- IC50 [19]: 41 µM
- Activity [20]: 1.3%
- Activity [21]: Active
- Activity [22]: 0.1%
- Activity [23]: 8.3%
- Activity [24]: 45.4%
- Activity [25]: 11.2%
- Ratio IC50 [26]: >9
- Ratio IC50 [27]: >2
- Activity [28]: 41.5%
- Activity [29]: Active
- Activity [30]: 0.9%
- IC50 [31]: 75 µM
- Activity [32]: 0.8%
- Activity [33]: 87.8%
- Activity [34]: Active
- Activity [35]: 0%
